The target in test [1] is T1, Integrin alpha-V/beta-3 (Homo sapiens, UniProt P05106+P06756). The test can be described thus: Inhibition of vitronectin binding to recombinant human alphaV-beta3 integrin. Type of test: protein-complex assay. In short, it runs like this: (§1)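 Isolated-integrin ELISA. Plates were coated by adsorption from neutral buffer with 1 µg mL^-1 integrin: recombinant human αvβ3, αvβ5 or αvβ6, or αIIbβ3 isolated from human platelets. The plate was blocked with BSA. Biotinylated ligand (1 µg mL^-1) was added with serial inhibitor dilutions: human serum vitronectin for αvβ3/αvβ5, fibronectin for αvβ6, fibrinogen for αIIbβ3. Bound biotin was detected with peroxidase anti-biotin and TMB.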
T1 sequence (P05106 27-788 limits assumed): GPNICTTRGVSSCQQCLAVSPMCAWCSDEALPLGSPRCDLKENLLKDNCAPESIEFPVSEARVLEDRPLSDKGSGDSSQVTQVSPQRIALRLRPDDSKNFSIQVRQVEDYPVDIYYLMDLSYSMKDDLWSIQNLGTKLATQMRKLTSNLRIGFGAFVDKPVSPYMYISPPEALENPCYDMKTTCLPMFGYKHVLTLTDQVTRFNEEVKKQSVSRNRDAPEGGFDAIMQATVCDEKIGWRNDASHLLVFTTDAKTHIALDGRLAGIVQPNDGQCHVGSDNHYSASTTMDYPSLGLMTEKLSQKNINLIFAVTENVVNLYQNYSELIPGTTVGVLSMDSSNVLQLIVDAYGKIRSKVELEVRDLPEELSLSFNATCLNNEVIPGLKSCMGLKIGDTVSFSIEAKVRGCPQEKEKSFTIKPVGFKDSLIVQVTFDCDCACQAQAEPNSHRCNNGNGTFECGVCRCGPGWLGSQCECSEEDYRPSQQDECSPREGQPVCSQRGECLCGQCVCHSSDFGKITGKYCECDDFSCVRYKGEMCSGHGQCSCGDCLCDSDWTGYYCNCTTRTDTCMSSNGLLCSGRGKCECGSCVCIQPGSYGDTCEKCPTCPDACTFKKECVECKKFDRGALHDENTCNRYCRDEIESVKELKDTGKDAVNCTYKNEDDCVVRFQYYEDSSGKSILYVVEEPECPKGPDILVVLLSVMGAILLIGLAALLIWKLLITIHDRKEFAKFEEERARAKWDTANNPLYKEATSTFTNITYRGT
T1 sequence (P06756 31-889 limits assumed): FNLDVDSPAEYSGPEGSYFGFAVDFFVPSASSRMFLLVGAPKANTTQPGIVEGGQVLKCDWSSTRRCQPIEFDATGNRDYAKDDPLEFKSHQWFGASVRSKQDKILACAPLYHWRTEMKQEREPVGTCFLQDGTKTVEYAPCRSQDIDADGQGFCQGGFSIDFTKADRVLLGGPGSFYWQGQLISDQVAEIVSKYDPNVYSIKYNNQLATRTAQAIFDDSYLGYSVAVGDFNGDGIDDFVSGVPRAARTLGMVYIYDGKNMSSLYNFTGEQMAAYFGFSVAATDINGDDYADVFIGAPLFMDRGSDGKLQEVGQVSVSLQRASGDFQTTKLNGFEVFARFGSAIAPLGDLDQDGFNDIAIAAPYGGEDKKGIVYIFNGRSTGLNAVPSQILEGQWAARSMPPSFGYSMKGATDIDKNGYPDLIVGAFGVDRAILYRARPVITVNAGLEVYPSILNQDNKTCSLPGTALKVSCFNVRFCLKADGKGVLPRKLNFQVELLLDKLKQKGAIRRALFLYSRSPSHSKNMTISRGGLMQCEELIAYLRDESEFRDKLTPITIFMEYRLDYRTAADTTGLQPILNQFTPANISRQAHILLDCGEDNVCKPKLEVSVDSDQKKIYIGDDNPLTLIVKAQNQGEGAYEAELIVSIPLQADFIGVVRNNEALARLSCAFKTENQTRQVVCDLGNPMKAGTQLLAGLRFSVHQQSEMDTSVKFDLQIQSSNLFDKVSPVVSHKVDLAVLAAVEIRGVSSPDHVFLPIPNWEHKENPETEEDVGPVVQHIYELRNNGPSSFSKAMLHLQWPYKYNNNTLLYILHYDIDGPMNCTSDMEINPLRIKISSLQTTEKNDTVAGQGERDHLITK
T1 sequence (P06756 891-1048 limits assumed): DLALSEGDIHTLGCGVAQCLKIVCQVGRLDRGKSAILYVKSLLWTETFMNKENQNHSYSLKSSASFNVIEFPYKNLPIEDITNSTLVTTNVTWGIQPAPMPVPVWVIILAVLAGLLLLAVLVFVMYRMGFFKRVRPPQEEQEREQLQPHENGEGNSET

In test [2] the target is T2, Integrin alpha-V/beta-6 (Homo sapiens, UniProt P06756+P18564). The test can be described thus: Inhibition of fibronectin binding to recombinant human alphaV-beta6 integrin. Format: protein-complex assay. The essentials:
as §1

For test [3], the target named is T3, Integrin alpha-V/beta-5 (Homo sapiens, UniProt P06756+P18084). The test can be described thus: Inhibition of integrin alpha-v/beta-5 mediated UCLAP-3 cell adhesion on vitronectin. Type of test: functional, cell-based. In short, it runs like this:
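UCLAP-3 human lung adenocarcinoma cells attach to vitronectin exclusively via αvβ5. Freshly harvested cells were plated on vitronectin-coated surfaces into serial inhibitor dilutions. Attachment was measured at 1 h by lysosomal hexosaminidase cell count. IC50 by curve fitting, mean of two independent determinations.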

The target of test [4] is Integrin alpha-IIb/beta-3 (Homo sapiens, UniProt P05106+P08514). The test can be described thus: Inhibition of fibrinogen binding to human platelet glycoprotein alpha IIb beta3 integrin.
Integrin alpha-IIb/beta-3, sequence (P05106 27-788 limits assumed): as the sequence (P05106 27-788 limits assumed) above
Integrin alpha-IIb/beta-3, sequence (P08514 32-887 limits assumed): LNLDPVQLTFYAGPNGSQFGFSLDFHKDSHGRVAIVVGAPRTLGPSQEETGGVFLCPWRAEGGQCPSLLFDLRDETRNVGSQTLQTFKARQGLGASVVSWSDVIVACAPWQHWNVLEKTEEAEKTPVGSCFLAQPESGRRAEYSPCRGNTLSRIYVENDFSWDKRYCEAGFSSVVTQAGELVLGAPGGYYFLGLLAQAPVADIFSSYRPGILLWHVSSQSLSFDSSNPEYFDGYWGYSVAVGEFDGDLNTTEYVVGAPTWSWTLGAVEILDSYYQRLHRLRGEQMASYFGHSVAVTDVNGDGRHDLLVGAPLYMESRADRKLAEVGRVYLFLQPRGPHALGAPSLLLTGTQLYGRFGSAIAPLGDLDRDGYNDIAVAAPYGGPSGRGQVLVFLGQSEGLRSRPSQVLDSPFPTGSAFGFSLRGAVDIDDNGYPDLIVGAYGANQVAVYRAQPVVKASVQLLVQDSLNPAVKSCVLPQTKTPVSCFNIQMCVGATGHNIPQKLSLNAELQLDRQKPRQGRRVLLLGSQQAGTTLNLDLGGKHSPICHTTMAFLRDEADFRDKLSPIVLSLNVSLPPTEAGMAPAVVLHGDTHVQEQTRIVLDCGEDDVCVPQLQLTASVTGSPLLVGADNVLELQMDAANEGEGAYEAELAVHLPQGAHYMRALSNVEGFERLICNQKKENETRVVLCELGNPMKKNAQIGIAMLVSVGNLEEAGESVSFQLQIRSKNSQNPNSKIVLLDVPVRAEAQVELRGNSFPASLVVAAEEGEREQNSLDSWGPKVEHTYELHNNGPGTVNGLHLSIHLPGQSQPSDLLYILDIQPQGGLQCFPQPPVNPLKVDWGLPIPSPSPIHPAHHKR
Integrin alpha-IIb/beta-3, sequence (P08514 891-1039 limits assumed): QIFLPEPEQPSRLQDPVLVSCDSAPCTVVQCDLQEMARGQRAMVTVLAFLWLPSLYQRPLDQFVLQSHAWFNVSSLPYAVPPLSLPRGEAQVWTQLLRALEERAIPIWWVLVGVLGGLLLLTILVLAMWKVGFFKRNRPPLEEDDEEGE
The target of test [5] is T2, Integrin alpha-V/beta-6. The test can be described thus: Inhibition of integrin alpha-v/beta-6 mediated UCLAP-3 cell adhesion to fibronectin. Type of test: functional, cell-based.
The target in test [6] is T1, Integrin alpha-V/beta-3. The test can be described thus: Inhibition of integrin alpha-v/beta-3 mediated M21 cell adhesion to vitronectin with monoclonal antibody P1F6. Type of test: functional, cell-based. The essentials: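 M21 human melanoma cells were freshly harvested and plated on vitronectin-coated surfaces into serial inhibitor dilutions, with αvβ5-blocking mAb P1F6 present so attachment is αvβ3-dependent. Attached cells were counted after 1 h by lysosomal hexosaminidase. IC50 by curve fitting, mean of two independent determinations.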

In test [7] the target is T3, Integrin alpha-V/beta-5. The test can be described thus: Inhibition of vitronectin binding to recombinant human alphaV-beta5 integrin. Format: protein-complex assay. In short, it runs like this:
as §1

Each structure is given as a SMILES string.

T3 sequence (P06756 31-889 limits assumed): as the sequence (P06756 31-889 limits assumed) above
T3 sequence (P06756 891-1048 limits assumed): as the sequence (P06756 891-1048 limits assumed) above
T3 sequence (P18084 24-799 limits assumed): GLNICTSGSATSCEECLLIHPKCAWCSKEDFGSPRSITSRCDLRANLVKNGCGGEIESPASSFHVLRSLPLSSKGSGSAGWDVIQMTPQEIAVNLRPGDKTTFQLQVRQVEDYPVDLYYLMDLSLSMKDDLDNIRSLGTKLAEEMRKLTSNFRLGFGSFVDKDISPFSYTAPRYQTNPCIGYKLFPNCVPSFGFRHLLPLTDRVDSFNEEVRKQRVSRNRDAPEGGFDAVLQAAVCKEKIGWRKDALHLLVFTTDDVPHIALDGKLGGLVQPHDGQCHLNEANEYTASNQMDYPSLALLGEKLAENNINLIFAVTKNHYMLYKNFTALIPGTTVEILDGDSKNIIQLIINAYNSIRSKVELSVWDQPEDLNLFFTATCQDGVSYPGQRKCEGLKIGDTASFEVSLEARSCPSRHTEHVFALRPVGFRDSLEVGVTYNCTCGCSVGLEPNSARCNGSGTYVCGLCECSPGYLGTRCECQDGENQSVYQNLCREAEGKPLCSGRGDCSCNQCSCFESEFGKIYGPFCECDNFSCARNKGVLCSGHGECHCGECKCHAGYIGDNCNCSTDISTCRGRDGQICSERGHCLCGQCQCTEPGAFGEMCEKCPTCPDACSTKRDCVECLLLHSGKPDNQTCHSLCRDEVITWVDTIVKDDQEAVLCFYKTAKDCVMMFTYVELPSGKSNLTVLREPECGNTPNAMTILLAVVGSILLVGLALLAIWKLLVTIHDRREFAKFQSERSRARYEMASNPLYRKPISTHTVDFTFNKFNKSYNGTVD
T2 sequence (P06756 31-889 limits assumed): as the sequence (P06756 31-889 limits assumed) above
T2 sequence (P06756 891-1048 limits assumed): as the sequence (P06756 891-1048 limits assumed) above
T2 sequence (P18564 22-788 limits assumed): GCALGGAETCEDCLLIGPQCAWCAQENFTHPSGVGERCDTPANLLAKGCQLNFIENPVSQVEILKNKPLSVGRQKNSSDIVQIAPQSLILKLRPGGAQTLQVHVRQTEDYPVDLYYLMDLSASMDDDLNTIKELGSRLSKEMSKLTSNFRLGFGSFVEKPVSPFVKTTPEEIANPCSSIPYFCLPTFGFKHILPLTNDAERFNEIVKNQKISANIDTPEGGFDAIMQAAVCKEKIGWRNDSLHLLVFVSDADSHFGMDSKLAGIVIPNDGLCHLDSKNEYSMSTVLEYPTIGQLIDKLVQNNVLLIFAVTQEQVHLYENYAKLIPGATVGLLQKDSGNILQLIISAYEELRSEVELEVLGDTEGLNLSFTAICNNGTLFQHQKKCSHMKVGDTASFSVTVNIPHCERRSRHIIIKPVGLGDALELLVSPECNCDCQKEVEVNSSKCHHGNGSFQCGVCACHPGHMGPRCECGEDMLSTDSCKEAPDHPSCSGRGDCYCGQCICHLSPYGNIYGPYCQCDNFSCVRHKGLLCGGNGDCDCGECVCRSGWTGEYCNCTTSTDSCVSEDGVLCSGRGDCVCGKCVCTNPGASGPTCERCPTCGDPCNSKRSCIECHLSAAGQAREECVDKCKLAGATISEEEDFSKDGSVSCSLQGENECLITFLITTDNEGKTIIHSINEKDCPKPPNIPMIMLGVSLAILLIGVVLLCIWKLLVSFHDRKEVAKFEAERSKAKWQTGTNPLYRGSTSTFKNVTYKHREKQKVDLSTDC

The term IC50 denotes the point on the concentration scale where inhibition reaches its midpoint. On to `Cc1ccnc(NCCCCC(=O)NNC(=O)CC(CC(=O)O)c2cc(Cl)cc(Cl)c2)c1` (centres undefined), for which the concentration for half-maximal inhibition (IC50) at Integrin alpha-V/beta-3 [1] was 6 nM; on Integrin alpha-V/beta-6 [2], 44 nM; on Integrin alpha-V/beta-5 [3], 18 µM; in test [4], above 10 µM; at Integrin alpha-V/beta-6 [5], 1600 nM; on Integrin alpha-V/beta-3 [6] it was 20 µM. At Integrin alpha-V/beta-5 [7], the half-inhibitory concentration (IC50) worked out at 5700 nM.

For the molecule `Cc1ccnc(NCCCC(=O)NCC(=O)NC(CC(=O)O)c2ccc(-c3cccc4ccccc34)cc2)c1` (centres undefined), the IC50 was determined as 8 nM at Integrin alpha-V/beta-3 [1]; 0.04 nM on Integrin alpha-V/beta-6 [2]; 20 µM on Integrin alpha-V/beta-5 [3]; 4.23 µM in test [4]; 200 nM against Integrin alpha-V/beta-6 [5]; 3 µM against Integrin alpha-V/beta-3 [6]. For the same molecule, the IC50 on Integrin alpha-V/beta-5 [7] was determined as 5170 nM.

Take `Cc1ccnc(NCCCCC(=O)NNC(=O)NC(CC(=O)O)c2cc(Cl)cc(Cl)c2)c1` (centres undefined): the IC50 on Integrin alpha-V/beta-3 [1] is 64 nM; at Integrin alpha-V/beta-6 [2] it was 1.7 nM; against Integrin alpha-V/beta-5 [3], 5 µM; in test [4] it was above 10 µM; on Integrin alpha-V/beta-6 [5], 300 nM; against Integrin alpha-V/beta-3 [6] it was 12 µM. Also, on Integrin alpha-V/beta-5 [7], the half-maximal inhibitory concentration (IC50) was 2500 nM.

For the molecule `O=C(O)CC(NC(=O)CNC(=O)CCCCNc1ccccn1)c1ccc(-c2ccccc2)cc1` (centres undefined), the IC50 on Integrin alpha-V/beta-3 [1] was 0.45 nM; on Integrin alpha-V/beta-6 [2] it was 0.6 nM; at Integrin alpha-V/beta-5 [3], 26 µM; in test [4], 4.05 µM; against Integrin alpha-V/beta-6 [5], 100 nM; on Integrin alpha-V/beta-3 [6], 9.5 µM. Further, the 50% inhibitory concentration (IC50) on Integrin alpha-V/beta-5 [7] turned out to be 2670 nM.

In the case of `N=C(N)NCCCCC(=O)NNC(=O)NC(CC(=O)O)c1ccccc1` (centres undefined), the IC50 at Integrin alpha-V/beta-6 [2] was 460 nM; against Integrin alpha-V/beta-5 [3] it was 43 µM; on Integrin alpha-V/beta-6 [5], 9600 nM; on Integrin alpha-V/beta-3 [6], above 50 µM; on Integrin alpha-V/beta-5 [7], 26 nM.

For the molecule `Cc1ccnc(NCCCC(=O)NCC(=O)NC(CC(=O)O)c2cccc(OC(F)(F)F)c2)c1` (centres undefined), the concentration for half-maximal inhibition (IC50) is 14 nM on Integrin alpha-V/beta-3 [1]; 0.15 nM at Integrin alpha-V/beta-6 [2]; 27 µM against Integrin alpha-V/beta-5 [3]; above 10 µM in test [4]; 30 nM against Integrin alpha-V/beta-6 [5]; 24 µM on Integrin alpha-V/beta-3 [6]. On Integrin alpha-V/beta-5 [7], the concentration for half-maximal inhibition (IC50) was 39 nM.

As for `Cc1ccnc(NCCCCCCC(=O)NC(CC(=O)O)c2cccc([N+](=O)[O-])c2)c1` (centres undefined), the IC50 was 53 nM at Integrin alpha-V/beta-3 [1]; 61 nM at Integrin alpha-V/beta-6 [2]; 21 µM on Integrin alpha-V/beta-5 [3]; 0.58 µM in test [4]; 2100 nM on Integrin alpha-V/beta-6 [5]; above 50 µM against Integrin alpha-V/beta-3 [6]. For the same molecule, at Integrin alpha-V/beta-5 [7], the IC50 was determined as 1600 nM.

Turning to `O=C(O)CC(NC(=O)CNC(=O)CCCNc1ccccn1)c1cccc([N+](=O)[O-])c1` (centres undefined), the half-inhibitory concentration (IC50) at Integrin alpha-V/beta-3 [1] is 13 nM; on Integrin alpha-V/beta-6 [2] it was 4 nM; at Integrin alpha-V/beta-5 [3], 1.2 µM; in test [4], 7.3 µM; against Integrin alpha-V/beta-6 [5], 90 nM; against Integrin alpha-V/beta-3 [6], 6.9 µM. Also, the 50% inhibitory concentration (IC50) at Integrin alpha-V/beta-5 [7] worked out at 42 nM.

As to `Cc1ccnc(NCCCCC(=O)NNC(=O)CC(CC(=O)O)c2ccc(-c3ccccc3)cc2)c1` (centres undefined), the half-inhibitory concentration (IC50) was 4 nM at Integrin alpha-V/beta-3 [1]; 53 nM at Integrin alpha-V/beta-6 [2]; 24 µM at Integrin alpha-V/beta-5 [3]; 3 µM in test [4]; 3800 nM on Integrin alpha-V/beta-6 [5]; 0.97 µM at Integrin alpha-V/beta-3 [6]. Further, the half-inhibitory concentration (IC50) on Integrin alpha-V/beta-5 [7] worked out at 8700 nM.

As to `C[C@H]1C(=O)N[C@@H](CCCN=C(N)N)C(=O)NCC(=O)N[C@@H](CC(=O)O)C(=O)N[C@H](Cc2ccccc2)C(=O)N1C`, the concentration for half-maximal inhibition (IC50) is 2400 nM at Integrin alpha-V/beta-6 [2]; 1.3 µM on Integrin alpha-V/beta-5 [3]; 6 µM in test [4]; 37000 nM at Integrin alpha-V/beta-6 [5]; 3.9 µM against Integrin alpha-V/beta-3 [6]; 662 nM at Integrin alpha-V/beta-5 [7].

Regarding `Cc1ccnc(NCCCCC(=O)NCC(=O)NC(CC(=O)O)c2cc(Cl)cc(Cl)c2)c1` (centres undefined), the half-inhibitory concentration (IC50) at Integrin alpha-V/beta-3 [1] is 53 nM; at Integrin alpha-V/beta-6 [2], 0.4 nM; at Integrin alpha-V/beta-5 [3], 2 µM; in test [4] it was above 10 µM; against Integrin alpha-V/beta-6 [5] it was 300 nM; on Integrin alpha-V/beta-3 [6], 16 µM. In addition, on Integrin alpha-V/beta-5 [7], the IC50 amounted to 350 nM.
